Source: ChEMBL document CHEMBL1150669, “Isolation and characterization of novel oligosaccharides related to Ziracin” (2002)

Key:
Format in all cases: functional
[1] = test system: Staphylococcus aureus; assay: Antimicrobial activity against Staphylococcus aureus at 20 ug/8 mm disk at pH 8 by agar diffusion method
In short: (§1)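 Agar disk diffusion against S. aureus. Samples dissolved at 1 mg/mL in CH2Cl2/MeOH (95:5 v/v), plus a 10-fold dilution in the same vehicle; 20 µL of each applied to 8 mm paper disks and air-dried 30 min. Disks placed on S. aureus-seeded agar at pH 7 and pH 8, incubated overnight at 35 °C. Read-out: inhibition zone diameter (mm).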

[2] = test system: Staphylococcus aureus; assay: Antimicrobial activity against Staphylococcus aureus at 2 ug/8 mm disk at pH 8 by agar diffusion method; in short: as §1
[3] = test system: Staphylococcus aureus; assay: Antimicrobial activity against Staphylococcus aureus at 20 ug/8 mm disk at pH 7 by agar diffusion method; in short: as §1
[4] = test system: Staphylococcus aureus; assay: Antimicrobial activity against Staphylococcus aureus at 2 ug/8 mm disk at pH 7 by agar diffusion method; in short: as §1

| SMILES | inhibition zone (IZ) [1] [mm] | inhibition zone (IZ) [2] [mm] | inhibition zone (IZ) [3] [mm] | inhibition zone (IZ) [4] [mm] |
| --- | --- | --- | --- | --- |
| COC[C@H]1O[C@@H](O[C@@H]2OC[C@@H]3O[C@@]4(OC[C@@H](OC(=O)c5c(C)cc(O)cc5O)[C@@H]5OCO[C@H]54)O[C@H]3[C@H]2O)[C@@H](OC)[C@@H](O)[C@@H]1O[C@@H]1O[C@H](C)[C@H](OC)[C@H](O[C@@H]2O[C@H](C)[C@H]3O[C@]4(C[C@@H](O)[C@H](O[C@H]5C[C@@H](O[C@H]6C[C@](C)([N+](=O)[O-])[C@@H](O)[C@H](C)O6)[C@H](OC(=O)c6c(C)c(Cl)c(O)c(Cl)c6OC)[C@@H](C)O5)[C@@H](C)O4)O[C@]3(C)[C@@H]2O)[C@H]1O | 20 | 18 | 23 | 20 |
| COC[C@H]1O[C@@H](O[C@@H]2OC[C@@H]3O[C@@]4(OC[C@@H](OC(=O)c5c(C)cc(O)cc5O)[C@@H]5OCO[C@H]54)O[C@H]3[C@H]2O)[C@@H](OC)[C@@H](O)[C@@H]1O[C@@H]1O[C@H](C)[C@H](OC)[C@H](O[C@@H]2O[C@H](C)[C@H]3O[C@]4(C[C@@H](O)[C@H](O[C@H]5C[C@@H](O[C@H]6C[C@](C)([N+](=O)[O-])[C@@H](OC)[C@H](C)O6)[C@H](OC(=O)c6c(C)c(Cl)c(O)c(Cl)c6OC)[C@@H](C)O5)[C@@H](C)O4)O[C@]3(C)[C@@H]2O)[C@H]1O [EVERNIMICIN] | 21 | 19 | 26 | 23 |
| COC[C@H]1O[C@@H](O[C@@H]2OC[C@@H]3O[C@@]4(OC[C@@H](OC(=O)c5c(C)cc(O)cc5O)[C@@H]5OCO[C@H]54)O[C@H]3[C@H]2O)[C@@H](OC)[C@@H](O)[C@@H]1O[C@@H]1O[C@H](C)[C@H](OC)[C@H](O[C@@H]2O[C@H](C)[C@H]3O[C@]4(C[C@@H](O)[C@H](O[C@H]5C[C@@H](O[C@H]6C[C@](C)([N+](=O)[O-])[C@@H](OC)[C@H](C)O6)[C@H](OC(=O)c6c(C)cc(O)c(Cl)c6O)[C@@H](C)O5)[C@@H](C)O4)O[C@]3(C)[C@@H]2O)[C@H]1O | 18 | 16 | 22 | 17 |
| COC[C@H]1O[C@@H](O[C@@H]2OC[C@@H]3O[C@@]4(OC[C@@H](OC(=O)c5c(C)cc(O)cc5O)[C@H](OC=O)[C@H]4O)O[C@H]3[C@H]2O)[C@@H](OC)[C@@H](O)[C@@H]1O[C@@H]1O[C@H](C)[C@H](OC)[C@H](O[C@@H]2O[C@H](C)[C@H]3O[C@]4(C[C@@H](O)[C@H](O[C@H]5C[C@@H](O[C@H]6C[C@](C)([N+](=O)[O-])[C@@H](OC)[C@H](C)O6)[C@H](OC(=O)c6c(C)c(Cl)c(O)c(Cl)c6OC)[C@@H](C)O5)[C@@H](C)O4)O[C@]3(C)[C@@H]2O)[C@H]1O | 18 | 15 | 21 | 17 |
| COC[C@H]1O[C@@H](O[C@@H]2OC[C@@H]3O[C@@]4(OC[C@@H](OC(=O)c5c(C)cc(O)cc5O)[C@@H]5OCO[C@H]54)O[C@H]3[C@H]2O)[C@@H](OC)[C@@H](O)[C@@H]1O[C@@H]1O[C@H](C)[C@H](OC)[C@H](O[C@@H]2O[C@H](C)[C@H]3O[C@]4(C[C@@H](O)[C@H](O[C@H]5C[C@@H](O[C@H]6C[C@](C)([N+](=O)[O-])[C@@H](OC)[C@H](C)O6)[C@H](OC(=O)c6c(C)cc(O)c(Cl)c6OC)[C@@H](C)O5)[C@@H](C)O4)O[C@]3(C)[C@@H]2O)[C@H]1O | 17 | 16 | 20 | 17 |
| COC[C@H]1O[C@@H](O[C@@H]2OC[C@@H]3O[C@@]4(OC[C@@H](OC(=O)c5c(C)cc(O)cc5O)[C@@H]5OCO[C@H]54)O[C@H]3[C@H]2O)[C@@H](OC)[C@@H](O)[C@@H]1O | 8 | 8 | 10 | 8 |
